The source made the active and inactive calls.
What was measured:
Assay type in all cases: cell-based
[1] = molecular target: Nuclear receptor subfamily 4 group A member 2 (Homo sapiens) (UniProt P43354); experiment: Modulation of full length human Nurr1 expressed in HEK293T cells co-transfected with RXRalpha and luciferase reporter plasmid harboring NurRE response element assessed as decrease in luciferase activity at 1.95 to 125 uM incubated for 18 hrs by luciferase reporter gene assay; settings: filed as modulator, dose 1.95-125 µM
Sequence of Nuclear receptor subfamily 4 group A member 2 (Homo sapiens) (P43354 whole entry): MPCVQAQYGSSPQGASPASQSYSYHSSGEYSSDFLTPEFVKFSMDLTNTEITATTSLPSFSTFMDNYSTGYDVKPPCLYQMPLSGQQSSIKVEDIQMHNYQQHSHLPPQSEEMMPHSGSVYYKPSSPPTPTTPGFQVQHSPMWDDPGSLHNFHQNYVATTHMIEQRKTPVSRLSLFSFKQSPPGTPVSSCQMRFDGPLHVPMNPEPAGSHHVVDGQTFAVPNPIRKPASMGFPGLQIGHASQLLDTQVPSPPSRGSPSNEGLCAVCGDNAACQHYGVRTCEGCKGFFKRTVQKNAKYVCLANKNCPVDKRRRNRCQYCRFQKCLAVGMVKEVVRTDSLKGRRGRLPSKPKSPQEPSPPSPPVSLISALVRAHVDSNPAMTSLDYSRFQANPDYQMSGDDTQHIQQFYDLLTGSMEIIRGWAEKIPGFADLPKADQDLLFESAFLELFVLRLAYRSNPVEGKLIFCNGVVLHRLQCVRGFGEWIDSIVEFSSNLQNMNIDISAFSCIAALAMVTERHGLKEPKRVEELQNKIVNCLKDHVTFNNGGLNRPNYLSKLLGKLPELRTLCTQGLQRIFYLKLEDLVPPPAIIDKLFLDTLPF
Procedure, shortened: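 Full-length Nurr1 plasmid, alone (2 μg) or 1 μg plus full-length RXRα (1 μg), cotransfected with 3xNBRE- or 3xNurRE-luciferase reporter (6 μg) using Lipofectamine 2000, 18 h. Cells replated at 10,000/well for 4 h. Four ligand concentrations, or vehicle (water, ethanol or DMSO), added in quadruplicate for 18 h. Luciferase read. Fold change vs vehicle, mean ± s.e.m., one-way ANOVA vs vehicle.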

[2] = molecular target: Nuclear receptor subfamily 4 group A member 2 (Homo sapiens) (UniProt P43354); experiment: Modulation of full length human Nurr1 expressed in PC12 cells co-transfected with luciferase reporter plasmid harboring NBRE response element assessed as decrease in luciferase activity at 1.95 to 125 uM incubated for 18 hrs by luciferase reporter gene assay; settings: PC-12, filed as modulator, dose 1.95-125 µM
Procedure, shortened: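 Here PC12 cells (FK-12 medium, 15% horse serum, 2.5% FBS, 37°C, 5% CO2) received full-length Nurr1 (2 μg) without RXRα, plus 3xNBRE- or 3xNurRE-luciferase reporter (6 μg), for 18 h. Cells were replated at 10,000/well for 4 h, then treated with ligand or vehicle in quadruplicate for 18 h. Luciferase luminescence was normalized to vehicle-treated cells. Results are mean ± s.e.m. (n=4) from 2 independent experiments, with one-way ANOVA against vehicle.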

[3] = molecular target: Nuclear receptor subfamily 4 group A member 2 (Homo sapiens) (UniProt P43354); experiment: Modulation of full length human Nurr1 expressed in PC12 cells co-transfected with RXRalpha and luciferase reporter plasmid harboring NurRE response element assessed as decrease in luciferase activity at 1.95 to 125 uM incubated for 18 hrs by luciferase reporter gene assay; settings: PC-12, filed as modulator, dose 1.95-125 µM
Procedure, shortened: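 PC12 cells were grown at 37°C and 5% CO2 in […] medium with 15% horse serum and 2.5% FBS. They were transfected with full-length Nurr1 (1 μg) plus full-length RXRα (1 μg) and 3xNBRE- or 3xNurRE-luciferase reporter (6 μg) for 18 h, then replated at 10,000 cells/well for 4 h. Ligand or vehicle (water, ethanol or DMSO) was added in quadruplicate for 18 h. Luminescence was read as fold change over vehicle. Results are mean ± s.e.m., n=4, from 2 independent experiments, analysed by one-way ANOVA against vehicle.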

[4] = molecular target: Nuclear receptor subfamily 4 group A member 2 (Homo sapiens) (UniProt P43354); experiment: Modulation of full length human Nurr1 expressed in SK-N-BE(2) cells co-transfected with RXRalpha and luciferase reporter plasmid harboring NBRE response element assessed as increase in luciferase activity at 1.95 to 125 uM incubated for 18 hrs by luciferase reporter gene assay; settings: SKNBE2, filed as modulator, dose 1.95-125 µM
Procedure, shortened: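 SK-N-BE(2)-C cells were kept in 1:1 EMEM/F12 with 10% FBS at 37°C and 5% CO2. They were cotransfected with full-length Nurr1 (1 μg), full-length RXRα (1 μg) and 3xNBRE- or 3xNurRE-luc reporter (6 μg) for 18 h, replated at 10,000 cells/well for 4 h, and then treated with ligand or vehicle in quadruplicate for 18 h. The readout was luciferase luminescence as fold over vehicle, reported as mean ± s.e.m. (n=4) from 2 independent experiments, one-way ANOVA.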

SKNBE2 = experiment: Modulation of Gal4-fused VP16 expressed in SKNBE(2) cells co-transfected with UAS repoter gene assessed as increase in luciferase activity upto 15 uM incubated for 18 hrs by luciferase reporter gene assay; settings: Human alphaherpesvirus 2, filed as modulator, dose microM <=15, time 18.0 hrs
Procedure, shortened: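 Cells in 10-cm dishes were transfected with Gal4-VP16 expression plasmid (2 μg) plus 5xUAS-luciferase reporter (2 μg) for 18 h. They were replated at 10,000 cells/well for 4 h, then given ligand or vehicle (water, ethanol or DMSO) in quadruplicate for 18 h. Luciferase was read with Britelite Plus. Fold change is versus vehicle-treated cells, with one-way ANOVA versus vehicle.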

HEK293T = experiment: Modulation of Gal4-fused VP16 expressed in HEK293T cells co-transfected with UAS repoter gene assessed as decrease in luciferase activity at 1.56 to 6.25 uM incubated for 18 hrs by luciferase reporter gene assay; settings: Human alphaherpesvirus 2, filed as modulator, dose 1.56-6.25 µM
Procedure, shortened: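 Constitutive control: cells transfected (Lipofectamine 2000) with Gal4-VP16 expression plasmid (2 μg) plus 5xUAS-luciferase reporter (2 μg), 18 h; replated 10,000 cells/well, 4 h; ligand or vehicle in quadruplicate for 18 h; luciferase read by Britelite Plus; signal as fold change over vehicle-treated cells. Mean ± s.e.m. (n=4); one-way ANOVA versus vehicle.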

[5] = molecular target: Nuclear receptor subfamily 4 group A member 2 (Homo sapiens) (UniProt P43354); experiment: Modulation of full length human Nurr1 expressed in SKNBE(2) cells co-transfected with RXRalpha and luciferase reporter plasmid harboring NurRE response element assessed as decrease in luciferase activity at 1.56 to 6.25 uM incubated for 18 by luciferase reporter gene assay; settings: SKNBE2, filed as modulator, dose 1.56-6.25 µM, time 18.0 hrs
[6] = molecular target: Nuclear receptor subfamily 4 group A member 2 (Homo sapiens) (UniProt P43354); experiment: Modulation of full length human Nurr1 expressed in SKNBE(2) cells co-transfected with RXRalpha and luciferase reporter plasmid harboring NurRE response element assessed as increase in luciferase activity at 1.56 to 6.25 uM incubated for 18 by luciferase reporter gene assay; settings: SKNBE2, filed as modulator, dose 1.56-6.25 µM, time 18.0 hrs
[7] = molecular target: Nuclear receptor subfamily 4 group A member 2 (Homo sapiens) (UniProt P43354); experiment: Modulation of full length human Nurr1 expressed in PC12 cells co-transfected with RXRalpha and luciferase reporter plasmid harboring NurRE response element assessed as increase in luciferase activity at 1.56 to 6.25 uM incubated for 18 by luciferase reporter gene assay; settings: PC-12, filed as modulator, dose 1.56-6.25 µM, time 18.0 hrs
[8] = molecular target: Nuclear receptor subfamily 4 group A member 2 (Homo sapiens) (UniProt P43354); experiment: Modulation of full length human Nurr1 expressed in HEK293T cells co-transfected with RXRalpha and luciferase reporter plasmid harboring NurRE response element assessed as increase in luciferase activity at 1.56 to 6.25 uM incubated for 18 by luciferase reporter gene assay; settings: filed as modulator, dose 1.56-6.25 µM, time 18.0 hrs
[9] = molecular target: Nuclear receptor subfamily 4 group A member 2 (Homo sapiens) (UniProt P43354); experiment: Modulation of full length human Nurr1 expressed in SKNBE(2) cells co-transfected with luciferase reporter plasmid harboring NBRE response element assessed as decrease in luciferase activity at 1.56 to 6.25 uM incubated for 18 by luciferase reporter gene assay; settings: SKNBE2, filed as modulator, dose 1.56-6.25 µM, time 18.0 hrs
Procedure, shortened: (§1)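 Cells transfected (Lipofectamine 2000, 18 h) with full-length Nurr1 expression plasmid (2 μg) and 3xNBRE- or 3xNurRE-luciferase reporter (6 μg), no internal control normalisation; replated 10,000 cells/well, 4 h; ligand or vehicle in quadruplicate for 18 h; Britelite Plus luminescence as fold change over vehicle. Mean ± s.e.m. (n=4); one-way ANOVA versus vehicle.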

[10] = molecular target: Nuclear receptor subfamily 4 group A member 2 (Homo sapiens) (UniProt P43354); experiment: Modulation of full length human Nurr1 expressed in PC12 cells co-transfected with luciferase reporter plasmid harboring NurRE response element assessed as decrease in luciferase activity at 1.56 to 6.25 uM incubated for 18 by luciferase reporter gene assay; settings: PC-12, filed as modulator, dose 1.56-6.25 µM, time 18.0 hrs; procedure, shortened: as §1
[11] = molecular target: Nuclear receptor subfamily 4 group A member 2 (Homo sapiens) (UniProt P43354); experiment: Modulation of full length human Nurr1 expressed in PC12 cells co-transfected with luciferase reporter plasmid harboring NBRE response element assessed as decrease in luciferase activity at 1.56 to 6.25 uM incubated for 18 by luciferase reporter gene assay; settings: PC-12, filed as modulator, dose 1.56-6.25 µM, time 18.0 hrs; procedure, shortened: as §1

Measured: Activity

CCN(CC)CCCC(C)Nc1ccnc2cc(Cl)ccc12 (stereo not drawn) [CHLOROQUINE]
active: [1] | [2] | [3] | [4] | SKNBE2

CC1=C(O)C(=O)C=C2C1=CC=C1[C@@]2(C)CC[C@@]2(C)[C@@H]3C[C@](C)(C(=O)O)CC[C@]3(C)CC[C@]12C [CELASTROL]
not listed: [1] | [2] | [3] | [4] | SKNBE2
active: all other assays above

CCN(CC)Cc1cc(Nc2ccnc3cc(Cl)ccc23)ccc1O [AMODIAQUINE]
active: [1] | [2] | [3] | [4] | SKNBE2

— ChEMBL document CHEMBL5030505, “Assessment of NR4A Ligands That Directly Bind and Modulate the Orphan Nuclear Receptor Nurr1” (J Med Chem, 2020)
